In ChEMBL document CHEMBL1124137, “Synthesis and testing of quinone-based bis(2,2-dimethyl-1-aziridinyl)phosphinyl carbamates as radiation-potentiating antitumor agents” (1988) one finds AWC and T/C data, which are given here for two compounds.

A word on the T/C: it is the ratio of treated to control.

What all share (type): functional
Test [1] deals with Mus musculus. Nature of the test: Average weight change on day 5 in mice infected by P-388 leukemia when treated with a dose of 32 mg/Kg of compound. The method, boiled down:
(§1)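 P-388 leukemia kept as ascites in DBA/2 mice; 10⁶ cells implanted into female CDF₁ mice (16–20 g), six mice per dose, 10 untreated leukemia controls. Compound dissolved in water with Tween 80 and given as a single ip injection on day 1 after implant, within 15 min of dissolving. Body weight change averaged on day 5.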

Test [2] has as its system Mus musculus. As to the kind of experiment: Average weight change on day 5 in mice infected by P-388 leukemia when treated with a dose of 128 mg/Kg of compound. The method, boiled down:
as §1

Test [3] concerns Mus musculus. As to the kind of experiment: Average weight change on day 5 in mice infected by P-388 leukemia when treated with a dose of 256 mg/Kg of compound. A digest of the protocol: as §1
Test [4] has as its system Mus musculus. As to the kind of experiment: Average weight change on day 5 in mice infected by P-388 leukemia when treated with a dose of 8 mg/Kg of compound. A digest of the protocol: as §1
Test [5] deals with Mus musculus. Nature of the test: Median survival time (MST) of treated mice infected by P-388 leukemia, as percent of the MST of untreated controls when treated with a dose of 64 mg/Kg of compound. The method, boiled down: (§2)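 P-388 leukemia kept as ascites in DBA/2 mice. CDF1 female mice (16–20 g) received 10⁶ cells; six mice per dose and 10 untreated leukemia controls. Drug in water with Tween 80, given within 15 min of dissolution as a single ip injection on day 1 after implant. Mice observed until death; %T/C is treated over control median survival time. Average weight change taken on day 5.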

Test [6] deals with Mus musculus. As to the kind of experiment: Average weight change on day 5 in mice infected by P-388 leukemia when treated with a dose of 64 mg/Kg of compound. A digest of the protocol:
as §1

Test [7] has as its system Mus musculus. As to the kind of experiment: Average weight change on day 5 in mice infected by P-388 leukemia when treated with a dose of 16 mg/Kg of compound. A digest of the protocol:
as §1

In test [8] the test system is Mus musculus. Nature of the test: Median survival time (MST) of treated mice infected by P-388 leukemia, as percent of the MST of untreated controls when treated with a dose of 16 mg/Kg of compound. A digest of the protocol:
as §2

Test [9] concerns Mus musculus. Nature of the test: Median survival time (MST) of treated mice infected by P-388 leukemia, as percent of the MST of untreated controls when treated with a dose of 128 mg/Kg of compound. A digest of the protocol: as §2
For test [10], the system named is Mus musculus. As to the kind of experiment: Median survival time (MST) of treated mice infected by P-388 leukemia, as percent of the MST of untreated controls when treated with a dose of 256 mg/Kg of compound. A digest of the protocol: as §2
For test [11], the system named is Mus musculus. As to the kind of experiment: Median survival time (MST) of treated mice infected by P-388 leukemia, as percent of the MST of untreated controls when treated with a dose of 8 mg/Kg of compound. A digest of the protocol:
as §2

Test [12] deals with Mus musculus. As to the kind of experiment: Median survival time (MST) of treated mice infected by P-388 leukemia, as percent of the MST of untreated controls when treated with a dose of 32 mg/Kg of compound. The method, boiled down: as §2
For test [13], the system named is Mus musculus. As to the kind of experiment: Median survival time (MST) of treated mice infected by P-388 leukemia, as percent of the MST of untreated controls when treated with a dose of 50 mg/Kg of compound. The method, boiled down:
as §2

Test [14] deals with Mus musculus. As to the kind of experiment: Average weight change on day 5 in mice infected by P-388 leukemia when treated with a dose of 50 mg/Kg of compound. The method, boiled down:
as §2

The test system of test [15] is Mus musculus. Nature of the test: Average weight change on day 5 in mice infected by P-388 leukemia when treated with a dose of 400 mg/Kg of compound. The method, boiled down:
as §2

The test system of test [16] is Mus musculus. As to the kind of experiment: Median survival time (MST) of treated mice infected by P-388 leukemia, as percent of the MST of untreated controls when treated with a dose of 400 mg/Kg of compound. A digest of the protocol:
as §2

The subject of test [17] is Mus musculus. As to the kind of experiment: Average weight change on day 5 in mice infected by P-388 leukemia when treated with a dose of 200 mg/Kg of compound. The method, boiled down: as §2
In test [18] the test system is Mus musculus. Nature of the test: Median survival time (MST) of treated mice infected by P-388 leukemia, as percent of the MST of untreated controls when treated with a dose of 200 mg/Kg of compound. A digest of the protocol: as §2
Test [19] concerns Mus musculus. As to the kind of experiment: Average weight change on day 5 in mice infected by P-388 leukemia when treated with a dose of 100 mg/Kg of compound. The method, boiled down:
as §2

Test [20] concerns Mus musculus. Nature of the test: Median survival time (MST) of treated mice infected by P-388 leukemia, as percent of the MST of untreated controls when treated with a dose of 100 mg/Kg of compound. A digest of the protocol:
as §2

Take `CC1(C)CN1P(=O)(NC(=O)OCC/N=C1C(O)=C(Cl)/C(=N\CCOC(=O)NP(=O)(N2CC2(C)C)N2CC2(C)C)C(O)=C/1Cl)N1CC1(C)C` (stereo not given): the AWC in test [1] is reported as -0.6 g; in [2], -0.9 g; in test [3], -2.1 g; in [4], -0.4 g; in test [6], -1.2 g; in test [7] it was -1.1 g. For the same compound, the T/C turned out to be 124% in [5]; 124% in test [8]; 135% in [9]; 165% in [10]; 118% in test [11]; 129% in test [12].
Regarding `CCOC(=O)NP(=O)(N1CC1(C)C)N1CC1(C)C` (stereo not given) [METUREDEPA], the T/C came to 163% in test [13], 244% in [16], 231% in [18] and 181% in test [20]. For the same compound, the AWC is reported as -0.7 g in test [14], -1.3 g in test [15], -0.2 g in test [17] and -0.4 g in test [19].
